Experimental data: PubChem BioAssay AID2465 (Broad Institute, 2010)
Fewer than 10 of roughly 24,000 compounds were called active. Rule as the data show it: active = caspase activation above about 5.9%; inconclusive = no clear call, values can overlap the other calls; inactive = below about 2.2%. Not all results are given here.

assay: Bcl2-A1 antagonists releasing BIM, apoptosis – cell-based, luminescence, HTS, two replicates, primary screen (AID 2465); settings: MEF A1-2A-BIM cells, caspase-Glo luminescence, 3 h; stronger effect = higher value; percent of clofoctol response, DMSO zero; concentration not given here
In short: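 system = A1-2A-BIM-expressing MEF cells | quantity = 2500 MEF cells/well | dosing = 50 nL compound per well, pinned | schedule = overnight cell settling, then 3 h compound exposure, 37 °C | signal = luminescence from DEVD-luciferin Caspase-Glo reagent, 1:1 in 50 mM HEPES, 1 h RT | read-out = Caspase-3/7 activation, seen as rise in luminescence signal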

Caspase activation, inactive:
Cc1noc(C)c1S(=O)(=O)N(C)C[C@@H]1OCCCC[C@H](C)Oc2ccc(NC(=O)NC3CCCCC3)cc2C(=O)N([C@@H](C)CO)C[C@H]1C 2.87%
COc1cc(O)cc(OC)c1/C=N/NC(=O)c1ccccc1O -0.325%
C[C@@H]1CCCCO[C@@H](CN(C)C(=O)Nc2cccc3ccccc23)[C@H](C)CN([C@@H](C)CO)C(=O)c2cc(NS(=O)(=O)c3ccccc3)ccc2O1 0.255%
COc1ccc(S(=O)(=O)Nc2ccc3c(c2)C(=O)N([C@@H](C)CO)C[C@H](C)[C@@H](CN(C)C(=O)Nc2ccc4c(c2)OCO4)OCCCC[C@@H](C)O3)cc1 0.557%
C[C@H]1CCCCO[C@@H](CN(C)Cc2ccc3c(c2)OCO3)[C@@H](C)CN([C@@H](C)CO)C(=O)c2cc(NC(=O)c3ccccc3)ccc2O1 -0.254%
C[C@@H]1CN([C@@H](C)CO)C(=O)c2cc(NC(=O)Nc3ccccc3)ccc2O[C@H]1CN(C)S(=O)(=O)c1ccccc1 -0.0866%
C[C@@H]1CCCCO[C@H](CN(C)C(=O)Nc2cccc3ccccc23)[C@H](C)CN([C@@H](C)CO)C(=O)c2cc(NC(=O)CCCN(C)C)ccc2O1 -0.756%
COc1ccc(CN(C)C[C@@H]2OCCCC[C@H](C)Oc3ccc(NS(=O)(=O)c4ccc(F)cc4)cc3C(=O)N([C@@H](C)CO)C[C@@H]2C)cc1 0.494%
O=C(NO)c1cccc(C(=O)N/N=C/c2c[nH]c3ccccc23)c1 -1.04%
C[C@@H]1CN([C@@H](C)CO)C(=O)CCCn2nncc2CO[C@@H]1CN(C)S(=O)(=O)c1ccc(-c2ccccc2)cc1 -0.179%
Cc1ccc(S(=O)(=O)Nc2ccc3c(c2)C(=O)N([C@H](C)CO)C[C@H](C)[C@H](CN(C)C(=O)Nc2ccc4c(c2)OCO4)OCCCC[C@@H](C)O3)cc1 -0.5%
C[C@@H]1CCCCO[C@@H](CN(C)Cc2ccccc2)[C@H](C)CN([C@H](C)CO)C(=O)c2cc(NC(=O)Nc3cccc4ccccc34)ccc2O1 1.29%
C[C@@H]1CCCCO[C@@H](CN(C)CC2CCCCC2)[C@H](C)CN([C@H](C)CO)C(=O)c2cc(NC(=O)C3CCCCC3)ccc2O1 0.00789%
CC(C)NC(=O)Nc1ccc2c(c1)C(=O)N([C@H](C)CO)C[C@H](C)[C@@H](CN(C)Cc1ccc3c(c1)OCO3)OCCCC[C@H](C)O2 -0.756%
CNC[C@H]1OCCCC[C@@H](C)Oc2ccc(NS(C)(=O)=O)cc2C(=O)N([C@@H](C)CO)C[C@H]1C -0.624%
COc1ccc(S(=O)(=O)Nc2ccc3c(c2)C(=O)N([C@H](C)CO)C[C@@H](C)[C@H](CN(C)C(=O)c2ccncc2)OCCCC[C@@H](C)O3)cc1 0.262%
C[C@H]1CN([C@@H](C)CO)C(=O)CCCn2cc(nn2)CO[C@@H]1CN(C)S(=O)(=O)c1ccccc1C#N 0.483%
C[C@H]1CN([C@@H](C)CO)C(=O)Cc2cc(NC(=O)CCCCCC(=O)Nc3ccccc3N)ccc2O[C@@H]1CN(C)Cc1ccncc1 -0.722%
CC(C)NC(=O)Nc1ccc2c(c1)C(=O)N([C@@H](C)CO)C[C@@H](C)[C@H](CN(C)Cc1ccc(Cl)c(Cl)c1)OCCCC[C@H](C)O2 -1.26%
COc1ccc(NC(=O)N(C)C[C@H]2OCCCC[C@H](C)Oc3ccc(NC(=O)NC4CCCCC4)cc3C(=O)N([C@@H](C)CO)C[C@@H]2C)cc1 -0.198%
C[C@@H]1CN([C@H](C)CO)C(=O)c2cc(NC(=O)Cn3cnnn3)ccc2O[C@@H]1CN(C)C(=O)Nc1ccc2c(c1)OCO2 -0.00909%
C[C@H](CO)N1C[C@H](C)[C@@H](CN(C)CC2CC2)OCCCC[C@H](C)Oc2ccc(NC(=O)Cc3ccccc3)cc2C1=O 0.105%
CCCN(C)C[C@@H]1OCCCC[C@@H](C)Oc2ccc(NC(=O)Nc3ccc(C(F)(F)F)cc3)cc2C(=O)N([C@H](C)CO)C[C@H]1C 1.62%
C[C@H](CO)N1C[C@H](C)[C@@H](CN(C)Cc2ccncc2)Oc2ccc(NS(=O)(=O)c3ccc(Cl)cc3)cc2CC1=O -1.19%
